# Compounds with a hit are over-represented: about 1.4% of the library has one in this group of screens.
# iPSC survival up: hiPSC single-cell survival enhancement. 360,000 compounds, 0.044% hits. ATPlite luminescence; 100% = ROCK inhibitor wells, 0% = DMSO. survival enhancement, % at 20 µM. AID 602274; in the data active means survival enhancement above about 18%;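 further: cells exposed to compounds for 16 hours before the ATP read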
# SKN-1 inh: C. elegans SKN-1 inhibition; inhibition, % at 21.8 µM; 360,000 compounds, 0.49% hits; AID 624304; C. elegans VP596 Pgst-4::GFP/RFP ratio, acrylamide-induced, 24 h;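 active means interference check ratio from 0.5 to 1.5 plus GFP to RFP signal ratio inhibition reaching or exceeding a fixed threshold, cut at about 30% in these data, passing the limit was not always enough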
# CendR NRP1 mod: alters CendR peptide binding to human NRP-1; O14786; FAM-RPARPAR peptide binding to NRP-1, fluorescence polarization; inhibition, % at 25 µM; 360,000 compounds, 0.85% hits;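 active means inhibition or corrected inhibition above about 18%, plus a signal ratio from 0.5 to 1.5, limit read from the data, passing the limit was not always enough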
# Target sequence (O14786 whole entry, looked up): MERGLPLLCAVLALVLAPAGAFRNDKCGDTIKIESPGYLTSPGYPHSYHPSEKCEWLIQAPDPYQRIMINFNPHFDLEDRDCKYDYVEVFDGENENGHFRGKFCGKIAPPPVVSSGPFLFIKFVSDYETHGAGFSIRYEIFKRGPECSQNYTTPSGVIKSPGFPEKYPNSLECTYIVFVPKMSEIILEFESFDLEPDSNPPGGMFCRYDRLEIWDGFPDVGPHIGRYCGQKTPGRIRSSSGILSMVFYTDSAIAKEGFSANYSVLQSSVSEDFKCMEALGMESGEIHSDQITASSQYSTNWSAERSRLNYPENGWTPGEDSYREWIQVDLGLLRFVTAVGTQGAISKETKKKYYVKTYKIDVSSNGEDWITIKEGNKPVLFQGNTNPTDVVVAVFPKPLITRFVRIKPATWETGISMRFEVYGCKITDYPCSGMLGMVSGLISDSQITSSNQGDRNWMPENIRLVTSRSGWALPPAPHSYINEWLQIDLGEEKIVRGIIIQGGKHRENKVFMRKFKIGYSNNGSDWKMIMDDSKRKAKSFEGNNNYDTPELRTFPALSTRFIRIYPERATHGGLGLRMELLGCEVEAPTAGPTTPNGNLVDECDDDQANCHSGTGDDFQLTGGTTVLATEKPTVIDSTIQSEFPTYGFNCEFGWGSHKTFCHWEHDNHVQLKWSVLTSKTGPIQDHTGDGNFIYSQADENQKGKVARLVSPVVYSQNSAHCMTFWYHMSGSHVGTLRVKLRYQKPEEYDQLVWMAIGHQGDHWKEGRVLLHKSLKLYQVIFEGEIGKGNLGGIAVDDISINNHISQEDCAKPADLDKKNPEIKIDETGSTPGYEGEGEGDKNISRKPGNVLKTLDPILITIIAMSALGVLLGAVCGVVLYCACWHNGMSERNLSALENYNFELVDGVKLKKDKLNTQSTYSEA
# MT1-MMP act inh: blocks activation of human MT1-MMP. HT1080 RFP-PRO-GFP cells, GFP/RFP ratio fluorescence, overnight; percent of plate control window, DMSO zero. 360,000 compounds, 0.061% hits. AID 651647. GFP/RFP ratio change, % at 20 µM. P50281;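 active means GFP/RFP ratio change of at least 30% with cell ATP level not reduced by more than half and red fluorescence within 50% of control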
#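 Assay system: RFP-PRO-GFP reporter HT1080 cells; read-out basis: GFP/RFP fluorescence ratio; benchmarks: DMSO wells and RFP-L50D-GFP cells; doses: 20 µM single dose, 1% DMSO; schedule: overnight cell settling, then overnight compound exposure, 37 °C, 5% CO2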
# The depositor's hits bear a star.
SMILES,iPSC survival up,SKN-1 inh,CendR NRP1 mod,MT1-MMP act inh
Cc1cc2ccccc2n1CCNC(=O)c1cccs1,4,46*,-2,48
COc1ccc(S(=O)(=O)Nc2ccc3c(c2)CC(=O)N([C@H](C)CO)C[C@H](C)[C@H](CN(C)C(=O)Nc2ccc4c(c2)OCO4)O3)cc1,-2,-7,-3,-1
COc1cccc(N2[C@@H](CC(C)=O)c3cc(C(F)(F)F)ccc3S2(=O)=O)c1,2,-1,-3,0
Cc1cc[n+](-c2[nH]c(=O)sc2/C=N/NC([S-])=Nc2ccccc2)cc1C,-2,1,35*,-74
CN1CCN(C(=O)c2ccccc2N(Cc2ccccc2)S(C)(=O)=O)CC1,4,40*,2,1
CCOC(=O)c1c(NC(=O)COC(=O)/C=C/c2ccccc2)sc(C(=O)NC)c1C,0,-5,4,-4
Cc1nn(-c2ccccc2)c(C)c1C(=O)OCC(=O)Nc1ccccc1,0,10,26*,-2
COc1ccc(CCNS(=O)(=O)c2ccc3c(c2)NC(=O)CS3)cc1OC,0,9,5,-2
O=C(Nc1nccs1)c1ccc2ccccc2n1,0,57*,-37,3
COc1ccc(CC(=O)OCc2cc3ccccc3[nH]c2=O)cc1,2,-2,25*,3
CCOC(=O)C(=CNc1ccc(N2CCCCC2)c(S(=O)(=O)Nc2ccccc2OC)c1)C(=O)OCC,0,7,36*,-4
CCC1OC2(C)OC(=N)C1(C#N)C(C#N)(C#N)C2c1ccccc1 (stereo not drawn),0,47*,-15,2
Cc1noc(C)c1NC(=O)N(C)C[C@H]1Oc2ccc(NC(=O)NC(C)C)cc2C(=O)N([C@H](C)CO)C[C@H]1C,0,11,1,0
CCn1ccc(C(=O)Nc2ccccc2SC)n1,-1,-7,6,-2
CC(C)[C@H](CO)Nc1nc(NCc2ccc(S(N)(=O)=O)cc2)c2ncn(C(C)C)c2n1,-4,13,-4,-10
CCc1ccccc1NC(=O)c1ccccc1N1C(=O)C2C3C=CC(C3)C2C1=O (stereo not drawn),0,-4,22*,0
O=C(CSc1nnc(-c2ccc(F)cc2)c2ccccc12)Nc1ccccc1,2,12,-1,-2
O=C(Nc1nc2c(F)cc(F)cc2s1)c1ccccn1,-1,37*,-17,7
Cc1ccc(C)c(N2CCN(C(=O)c3cc4ccccn4n3)CC2)c1,3,-34,21*,-10
COCCCNC(=O)CCn1c(=O)c2ccccc2n(CC(=O)NCCC2=CCCCC2)c1=O,0,7,1,-5
Cc1ccc(NCC(=O)c2ccccc2)cc1Cl,1,0,-18,0
O=C(NCCn1cccn1)C1CCC(=O)N(CCc2cccc(F)c2)C1 (stereo not drawn),2,-3,47*,-2
O=c1nc2s/c(=C\c3ccc(-c4ccccc4[N+](=O)[O-])o3)c(=O)n2nc1-c1ccccc1,1,11,36*,6
Cc1nc2ccccn2c1-c1csc(NCc2ccco2)n1,-2,6,0,11
CC(=O)Nc1ccc(C(=O)NN2C(=O)NC3(CCCCC3)C2=O)cc1,0,13,-2,-1
SMILES,iPSC survival up,SKN-1 inh,CendR NRP1 mod,MT1-MMP act inh
CC1CCc2c(C(=O)Nc3nccs3)csc2C1 (stereo not drawn),0,37*,2,-8
c1ccc(CN2CCN(c3nc(NCc4ccco4)c4ccccc4n3)CC2)cc1,30*,4,-27,5
Cc1ccc(C(=O)COC(=O)CN2C(=O)C3C4CCC(C4)C3C2=O)cc1[N+](=O)[O-] (stereo not drawn),-1,-7,6,4
COC/C=C/C1=CC2=CC(=O)C(C)(OC(=O)c3cnc4ccccc4n3)C(=O)C2=CN1CCOC (stereo not drawn),4,19,32*,4
Cc1ccc(N=c2c([N+](=O)[O-])nn(-c3ccccc3)n2O)c(C)c1,-2,-7,-10,17
Cc1ccc(OCC(=O)Nc2ccc(C)c(S(=O)(=O)N3CCCCCC3)c2)c([N+](=O)[O-])n1,0,-3,32*,7
CCOC(=O)C[C@H]1c2ccc(C(F)(F)F)cc2S(=O)(=O)N1C(C)(C)C,-2,3,22*,3
c1csc(Cn2nnnc2CN2CCN(c3nc4ccccc4s3)CC2)c1,-2,36*,-8,4
O=c1c(-c2ccc(Br)cc2)coc2c(CN3CCCCC3)c(O)ccc12,0,2,0,-3
Cc1ccccc1S(=O)Cc1ccc(C(=O)N2CCN(C(=O)c3ccco3)CC2)o1 (stereo not drawn),0,35*,8,-1
CCc1nc2c(OCc3ccc(C(F)(F)F)cc3)cccn2c1N(C)C(=O)c1ccncc1,-1,54*,-8,-5
Cc1cnccc1CNC(=O)CC1C(=O)NCCN1CC(C)(C)C (stereo not drawn),0,20,26*,-5
Cc1ccsc1C(=O)N1CCCC(CO)(Cc2ccccc2F)C1 (stereo not drawn),0,-14,21*,1
COC(=O)c1c(NC(=O)c2ccco2)sc2c1CCC2,1,40*,6,-5
COc1cc(C(=O)N2CCN(c3ccc([N+](=O)[O-])cc3)CC2)ccc1OCc1c(C)noc1C,-2,3,19*,-3
CN(C)CCC(C(=O)c1ccccc1)c1ccccn1 (stereo not drawn),-1,16,10,-1
CCCC(C)NC(=O)CN(Cc1ccco1)S(=O)(=O)c1ccccc1 (stereo not drawn),0,1,23*,2
CC(=O)NCCNc1nc(NC(C)C)nc2ccsc12,0,7,26*,3
Cc1cc(C(=O)N/N=C/C=C/c2ccc3c(c2)OCO3)n[nH]1,0,6,27*,3
S=c1[nH]nc(-c2ccco2)n1/N=C/c1c(Cl)cccc1Cl,-1,47*,-11,2
COc1ccc(C2C3=C(N=C4SCC(=O)N42)c2ccccc2CC3)cc1 (stereo not drawn),3,9,-1,-9
O=c1cc(NCc2ccccc2)c2ccccc2o1,-2,3,-5,4
Cc1nc2ccc(S(=O)(=O)NCC(=O)N(C)Cc3ccccc3)cc2s1,-1,11,26*,3
Oc1ccccc1N1CCN(CC(O)COCc2ccccc2Cl)CC1 (stereo not drawn),1,5,-1,2
CN(C(=O)COc1ccccc1)c1nnc(-c2cccnc2)s1,-3,-13,-5,0
SMILES,iPSC survival up,SKN-1 inh,CendR NRP1 mod,MT1-MMP act inh
Cc1ccc(C(C#N)c2ccc(C(=O)c3ccc(F)cc3)cc2)cc1 (stereo not drawn),-2,-25,33*,-3
C[C@H](NC(=O)c1cc2cc(Cl)ccc2n1C)C(=O)N1CCC[C@H]1C(=O)O,-3,-9,-3,2
CCOC(=O)c1c(C)[nH]c(C(=O)OCc2ccccc2)c1C,0,3,3,0
COc1ccc(NS(=O)(=O)c2cc(NC(=O)CC(C)(C)C)ccc2N2CCCC2)cc1,0,1,-16,1
O=C(C=Cc1cccs1)c1ccc(Cl)s1,-3,41*,9,1
COc1ccc(NS(=O)(=O)c2ccc(C)c(NC(=O)CN3C(=O)NC4(CCCC4)C3=O)c2)cc1,0,4,30*,0

# Source: PubChem BioAssay (Sanford-Burnham Center for Chemical Genomics)
